Shown are actives, neighbours in structure and some others; about 2.9% of the full set was active somewhere.
CHO parental Ca: counter-screen: ATP calcium response change in parental CHO cells; inhibition, % at 5.6 µM; AID 463079; 330,000 compounds, 0.63% hits; parental CHO-K1, ATP-induced calcium, Fluo-8 fluorescence;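 active = inhibition above that plate's mean sample inhibition plus 3 SD, cut at about 26% in these data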;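 note: 0% = ATP-challenged DMSO wells and 100% = DMSO wells without ATP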
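Material: parental CHO cells / Compound: single nominal dose of 5.6 µM per compound / Signal: Fluo-8 fluorescence / Replicates: singlicate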
OX1R antag-1: blocks the human orexin 1 receptor | 330,000 compounds, 1.8% hits | OX1R-expressing cells, FRET antagonist read-out | inhibition, % at 6.6 µM | O43613; in the data active = inhibition mostly above about 38%, no sharp cut-off; inactive = mostly below about 40%;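 note: 0% = agonist challenge alone and 100% = reference antagonist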
Target sequence (O43613 whole entry, looked up): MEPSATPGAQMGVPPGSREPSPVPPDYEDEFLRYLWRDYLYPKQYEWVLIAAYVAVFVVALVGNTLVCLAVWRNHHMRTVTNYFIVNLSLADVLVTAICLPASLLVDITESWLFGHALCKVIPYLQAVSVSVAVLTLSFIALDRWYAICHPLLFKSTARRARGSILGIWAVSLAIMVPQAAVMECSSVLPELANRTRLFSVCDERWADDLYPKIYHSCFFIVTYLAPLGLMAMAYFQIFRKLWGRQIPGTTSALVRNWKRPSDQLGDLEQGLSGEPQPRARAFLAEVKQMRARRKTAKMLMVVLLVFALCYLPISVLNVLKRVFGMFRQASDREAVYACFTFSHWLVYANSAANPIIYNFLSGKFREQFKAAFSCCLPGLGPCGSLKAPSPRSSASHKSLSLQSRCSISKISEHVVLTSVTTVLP
CHO-K1 Ca antag: M1 antagonist counterscreen hit in parental CHO-K1 cells | ATP-induced calcium, Fluo-8 fluorescence | inhibition, % at 3 µM | 360,000 compounds, 0.6% hits | AID 602250;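 active = inhibition above a per-plate cutoff, the plate's mean sample inhibition plus 3 SD, cut at about 24% in these data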;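 note: 0% = DMSO plus EC80 ATP and 100% = DMSO alone without ATP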
CHO-K1 Ca PAM: counter-screen for M1 PAMs: effect in parental CHO-K1 cells. ATP EC20, Fluo-8 calcium fluorescence; 0% at ATP EC20, 100% at ATP max. activation, % at 3 µM. AID 602247. 360,000 compounds, 0.02% hits;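 active = activation above the run cutoff, the mean activation of all test compounds plus 3 SD, cut at about 40% in these data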;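 note: peak over basal fluorescence ratio in a 140 s read after ATP addition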
OX1R antag-2: antagonists of human orexin 1 receptor; O43613; CHO/OX1R cells, Fluo-8 calcium fluorescence, orexin A; inhibition, % at 5 µM; 330,000 compounds, 0.43% hits; AID 434989;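 active = inhibition above its plate's threshold, mean inhibition of all tested compounds on the plate plus 3 SD, cut at about 37% in these data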;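 note: 0% = orexin A challenge wells and 100% = SB-334867-A antagonist wells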
CHO-K1 Ca ag: M1 agonist counterscreen hit in parental CHO-K1 cells; Fluo-8 calcium fluorescence; scaled to maximal ATP response, vehicle zero; activation, % at 3 µM; 360,000 compounds, 0.48% hits; AID 602248; in the data active = activation above about 15%;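 note: untransfected CHO-K1 host cells lacking M1 receptor as counterscreen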
* marks the source's active call; other numbers are inactive results; · = no result shown.

SMILES | CHO parental Ca | OX1R antag-1 | CHO-K1 Ca antag | CHO-K1 Ca PAM | OX1R antag-2 | CHO-K1 Ca ag
O=C1c2ccccc2S(=O)(=O)N1CCS(=O)(=O)c1ccc(F)cc1 | -8 | 11 | -12 | 20 | -35 | 1
CN1CCC(N(C)CC(C)(C)NS(=O)(=O)c2ccccc2)CC1 | -7 | 0 | -9 | 10 | -8 | 1
O=C(NCCCN1CCCC1=O)C1CCCO1 (centres undefined) | 3 | 15 | -3 | 19 | 6 | 1
Cc1ccc(NC(=O)c2cnc(N3CCN(c4ccccn4)CC3)c3ccccc23)c(Br)c1 | -5 | 19 | 26* | -6 | -2 | 6
OCCNc1ncnc2c1ncn2[C@H]1CN(Cc2ccc(-c3ccccc3)cc2)C[C@@H](CO)O1 | · | · | -9 | 5 | · | 1
Cc1nn(-c2ccccc2)c2nc(C(F)(F)F)[nH]c(=O)c12 | -9 | 9 | -17 | 27 | -13 | 2
COc1cc2ccccc2cc1C(=O)Nc1ccccc1Cl | -17 | 1 | -8 | 3 | 19 | 2
C=CCOC(=O)C1=C(C)NC(=S)C(C#N)(CC=C)C1c1ccccc1Cl (centres undefined) | -9 | 12 | 2 | 10 | -20 | 17*
O=C(CN1C(=O)c2ccc([N+](=O)[O-])cc2C1=O)NCc1ccc(C(=O)O)cc1 | 0 | 62* | -11 | 17 | -12 | 0
COc1ccc(S(N)(=O)=O)cc1C(=O)OCC(=O)N1c2ccccc2NC(=O)C1(C)C | -4 | -3 | -5 | -6 | 9 | 0
COCCN1C(=O)CCC1(C)C(=O)Nc1c(C)cccc1C (centres undefined) | · | · | 26* | -9 | · | 0
COc1ccc(C(=O)O/N=C(\N)c2ccc(OC)c(OC)c2)c(OC)c1 | -6 | 63* | -18 | 23 | 8 | 4
COC(=O)c1ccc(COC(=O)c2ccc(SC)cc2OC)cc1 | -20 | 46 | 11 | 12 | -31 | 20*
O=C(Nc1ccccc1)c1ccccc1OS(=O)(=O)c1ccccc1 | -4 | 19 | -6 | 9 | -18 | 0
Cc1ccnc(Nc2nc(-c3c(C)nc4sccn34)cs2)c1 | -24 | 55* | -1 | 9 | -13 | 2
C#CCOCCOCCOCCNc1nc(N2CCN(C(=O)CCCCCCCCCCNC(=O)[C@H](CCCCN)n3cc(C)nn3)CC2)nc(N2CCN(C(=O)CCCCCCCCCCNC(=O)[C@@H]([C@H](C)CC)n3cc(CCCCCN)nn3)CC2)n1 | 73* | -4 | -12 | 19 | -8 | -1
O=C(c1ccc(NS(=O)(=O)c2cccc([N+](=O)[O-])c2)cc1)N1CCCCCC1 | -10 | 24 | -1 | 5 | -22 | 3
COc1cccc(OC)c1C(=O)Nc1cccc2c1CCCC2 | -3 | 73* | -7 | 1 | -9 | 0
CC(Cc1ccc(O)c(O)c1)C(C)Cc1ccc(O)c(O)c1 (centres undefined) | 34* | 4 | · | · | 32 | ·
COc1ccc(NC(=O)CN(C)C(=O)c2ccc(NS(=O)(=O)c3cccc([N+](=O)[O-])c3)cc2)cc1 | -5 | 18 | 33* | -29 | 11 | 0
O=C1COc2ccc(C(=O)COC(=O)c3ccccc3[N+](=O)[O-])cc2N1 | -11 | 16 | 1 | -7 | -6 | 5
COc1cccc(C(=O)NCCS(=O)(=O)N2CCN(C(=O)c3ccco3)CC2)c1 | 11 | 13 | 17 | -7 | -7 | 0
CCOC(=O)N1CCN(CC(=O)Nc2ccc(F)cc2F)CC1 | 28* | 15 | -10 | 7 | 0 | 0
CC(C)OCCCNC(=O)Cn1ccc2cc(S(=O)(=O)N3CCCCC3)ccc21 | -19 | 14 | -16 | 6 | -7 | 1
CCC(=O)OCC(=O)Nc1ccc(OC)cc1[N+](=O)[O-] | -4 | 49* | -8 | 18 | -5 | 0
SMILES | CHO parental Ca | OX1R antag-1 | CHO-K1 Ca antag | CHO-K1 Ca PAM | OX1R antag-2 | CHO-K1 Ca ag
Cc1cc(OCC(=O)Nc2ccc(N3CCN(C)CC3)cc2)ccc1Cl | 3 | 15 | -9 | 18 | 4 | 9
Cn1nc(C(C)(C)C)cc1C(=O)NCc1ccc2c(c1)OCO2 | 48* | 45 | 39* | -5 | 15 | 13
COc1cc(NC(=O)c2ccc3c(c2)OCO3)c2ncccc2c1 | -12 | 67* | -13 | 17 | -5 | 0
CC(CNC(=O)c1cc(COc2ccc3ncccc3c2)on1)c1ccccc1 (centres undefined) | 58* | 57* | 18 | -6 | 33 | 17*
COc1cc([N+](=O)[O-])ccc1NC(=O)COC(=O)c1ccc(NC(N)=O)cc1 | -7 | 6 | -6 | 4 | -5 | 0
COC(=O)c1c(NC(=O)c2cccc(S(=O)(=O)N3CCN(C)CC3)c2)sc(C)c1C | 3 | 4 | -6 | 8 | -26 | 1
CCOC(=O)/C=C1\SCC(=O)N1CC(=O)NC(C)c1ccc(F)cc1 (centres undefined) | -2 | 5 | -6 | 11 | -1 | 1
Cc1ccc(C)c(NC(=S)c2ccc3ccccc3n2)c1 | -28 | 19 | -12 | 11 | -35 | 0
O=c1[nH]c2cc(C(F)(F)F)ccc2n1-c1cc(C(F)(F)F)ccc1O | 84* | 22 | -16 | 21 | 51* | 0
N=c1n(CCN2CCCCC2)c2ccccc2n1CC(=O)c1cccc([N+](=O)[O-])c1 | -25 | 30 | 9 | 0 | -31 | 11
O=c1[nH]c2ccc(S(=O)(=O)NCCO)cc2[nH]1 | -9 | 13 | -9 | 0 | -16 | 0
COc1cc(C2NC(=O)NC(C)=C2C(=O)OCC2CCCCC2)ccc1O (centres undefined) | 1 | 27 | -8 | 8 | -1 | 20*
N#Cc1ccccc1N=C1CCCN1Cc1ccccc1 | -2 | 34 | -2 | 14 | -17 | 0
CC(=O)N1CCc2cc(S(=O)(=O)NCCC(=O)NCCc3ccc(Cl)cc3)ccc21 | -7 | 15 | -2 | 1 | -15 | 16*
CN(C)C(CNC(=O)CCCN1C(=O)c2cccc3cccc(c23)C1=O)c1ccccc1 (centres undefined) | -20 | 32 | -16 | 9 | -41 | 6
O=C(O)c1ccccc1N1C(=O)c2cccc3cccc(c23)C1=O | -3 | 66* | -10 | 4 | -13 | 0
Cc1ccc(N(CC(=O)NC(C)c2ccccc2)S(=O)(=O)c2c(C)noc2C)cc1 (centres undefined) | -20 | 52* | -4 | 10 | 14 | 0
COc1ccc(NS(=O)(=O)c2ccc(-n3nnc4ccccc43)c([N+](=O)[O-])c2)cc1 | -6 | 12 | -14 | -6 | -3 | 8
O=CN1Cc2[nH]c3ccccc3c2N(c2ccc(Cl)cc2)C1=O | -2 | 14 | 27* | -8 | 0 | 0
O=C(NCc1ccc(F)cc1)c1cc(C2CCCCN2C(=O)CCc2ccccc2)on1 (centres undefined) | · | · | 4 | -9 | · | 1
Cc1ccc([C@H]2C(C(=O)O)=CC[C@@H](c3ccc(Cl)cc3)N2S(=O)(=O)c2ccccc2C)cc1 | -12 | 31 | -5 | 4 | 21 | 0

Screening results from PubChem BioAssay.
